Compound activity from PubChem.
PP5 primary – PP5 phosphatase inhibitors, primary screen, biochemical, fluorescence; Serine/threonine-protein phosphatase 5 (Homo sapiens), P53041; purified PP5c, OMFP substrate fluorescence; inhibition, % at 6.7 µM; hit rate 0.18% among 320,000; AID 1987, 2009;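 active = inhibition above the campaign's mean inhibition across all tested compounds plus 3 SD, cut at about 9.5% in these data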;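 note: 0% = DMSO only and 100% = 100 µM cantharidin control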
PP1 counter – PP1-alpha phosphatase inhibitors, primary screen, counter-screen for PP5 inhibitor project, biochemical, fluorescence, OMFP substrate, single point; purified PP1alpha; hit rate 0.9% among 320,000; Serine/threonine-protein phosphatase PP1-alpha catalytic subunit (Homo sapiens), P62136; AID 2235, 2010; inhibition, % at 6.7 µM;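 active = inhibition above the mean inhibition of all tested compounds plus 3 SD, computed separately for each screening campaign, cut at about 15% in these data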
Apaf1 inhib – inhibitors of human Apaf-1 apoptosome, primary screen, biochemical, DEVD-Rh110 fluorescence, uHTS; Apoptotic protease-activating factor 1 (Homo sapiens), O14727; reconstituted apoptosome caspase-3 activity; inhibition, % at 20 µM; hit rate 0.71% among 330,000; AID 489030, 2010; active = inhibition of at least 40% at 20 µM;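 note: plate controls were DMSO wells for no effect and DEVD-CHO caspase inhibitor wells for full effect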
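System – cell-free apoptosome with Apaf-1, procaspase-3 and caspase-9 · Buffer or medium – pH 7.5 Hepes buffer with CHAPS, BSA, DTT · Also added – cytochrome c with DEVD-Rh110 · Times – 30 min compound preincubation, 50 min activation, room temperature · Technique – Rh110 fluorescence intensity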
TDP2 inh – human TDP2 enzyme inhibitors, primary screen, biochemical, epi absorbance, recombinant enzyme. Tyrosyl-DNA phosphodiesterase 2 (Homo sapiens), O95551. T5PNP hydrolysis, p-nitrophenol absorbance 415 nm. inhibition, % at 12.8 µM. hit rate 0.34% among 370,000. AID 720702, 2013;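 active = inhibition above the mean of all tested compounds plus 3 SD, set per campaign, cut at about 25% in these data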;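 note: 0% = DMSO with enzyme and 100% = buffer with substrate but no TDP2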
Target sequence (O95551 whole entry, looked up): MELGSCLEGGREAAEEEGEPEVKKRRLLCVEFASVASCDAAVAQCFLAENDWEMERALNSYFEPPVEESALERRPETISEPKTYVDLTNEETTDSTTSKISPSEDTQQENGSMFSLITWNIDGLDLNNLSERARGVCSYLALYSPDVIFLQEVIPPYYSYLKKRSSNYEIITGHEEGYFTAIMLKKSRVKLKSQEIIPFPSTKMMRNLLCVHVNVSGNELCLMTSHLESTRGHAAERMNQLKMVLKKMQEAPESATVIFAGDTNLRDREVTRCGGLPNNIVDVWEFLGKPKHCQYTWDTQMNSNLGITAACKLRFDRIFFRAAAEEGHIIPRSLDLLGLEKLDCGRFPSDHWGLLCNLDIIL
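System: recombinant human TDP2 / Amount: 120 nM TDP2 per well / Also added: 5 mM T5PNP chromogenic substrate / Doses: 12.8 µM single point, 1% DMSO / Incubation: 2 h at 37 °C / Detection: p-Nitrophenol epi absorbance / Evaluation: % inhibition relative to enzyme-containing and enzyme-free wells / Repeats: singlicate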
GSTO1 inh – inhibitors of recombinant GSTO1, primary screen, counter-screen for RBBP9 inhibitor project, biochemical, fluorescence polarization; Glutathione S-transferase omega-1 (Homo sapiens), P78417; hit rate 1.1% among 300,000; activity-based probe fluorescence polarization; inhibition, % at 5.96 µM;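 active = inhibition above the campaign mean inhibition plus 3 SD, cut at about 35% in these data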;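 note: 0% = GSTO1-1 with DMSO and 100% = wells lacking GSTO1-1 enzyme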
Apaf-1 inh conf2 – Apaf-1 inhibitors, single-dose retest, confirmation, biochemical, fluorescence, DEVD-Rh110, 20 µM. shares compounds with Apaf1 inhib. reconstituted apoptosome, caspase-3 DEVD-Rh110 fluorescence. inhibition, % at 20 µM. hit rate 25% among 1,800;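 active = mean inhibition of at least 40% at 20 µM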;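 note: plate controls were DMSO wells for no effect and DEVD-CHO caspase inhibitor control wells for full effect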
Rh110 interf inh – Rh110 fluorescence interference by putative Apaf-1 inhibitors, confirmation, artefact control for Apaf-1 inhibitor project, biochemical, 20 µM; shares compounds with Apaf1 inhib; quenched caspase reaction; activation (fluorescence interference), % at 20 µM; 1,800 tested, under 10 active; AID 504615, 2011;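 active = signal rise of 40% or more at 20 µM, treated as a fluorescence artifact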
Fluor interf inh – fluorescence interference of Apaf-1 inhibitor hits, dose response, artefact control for Apaf-1 inhibitor project. 460 tested, under 10 active. fluorescence interference counterscreen, Apaf-1 assay format. IC50, µM. shares compounds with Apaf1 inhib. AID 588538, 2011; call rule not given here
TDP2 inh conf – human TDP2 enzyme inhibitors, retest, confirmation, biochemical, epi absorbance, recombinant enzyme; shares compounds with TDP2 inh; absorbance read-out; inhibition, % at 12.8 µM; hit rate 22% among 1,100; in the data active = inhibition above about 25%;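 note: 0% = vehicle with enzyme and 100% = no enzyme buffer only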
* marks the source's active call; other numbers are inactive results; / = no result given. Shown are actives, neighbours in structure and some others; about 2.1% of the full set was active somewhere.

SMILES	PP5 primary	PP1 counter	Apaf1 inhib	TDP2 inh	GSTO1 inh	TDP2 inh conf	others
CCOCCCn1c(N)c(C(=O)Nc2sc3c(c2C(=O)OC)CCCC3)c2nc3ccccc3nc21	1.8	-0.6	-0.7	70.4*	1.0	1.2
c1ccc2c(c1)-c1cccc3cccc-2c13	5.8	-5.6	10.3	-12.2	2.1	/
CC(C)C(O)(C(=O)OCC1=CCN2CCC(O)C12)C(C)O (centres undefined)	/	/	/	-9.5	/	/
CN(C)CCNC(=O)c1cccn(Cc2cc(C(F)(F)F)cc(C(F)(F)F)c2)c1=O	-2.7	-1.1	2.9	-4.5	2.2	/
O=C(O)c1ccc(-n2c(O)c(/C=C3\C=Nc4ccccc43)c(=O)[nH]c2=O)cc1	0.0	4.5	-2.1	18.1	-5.3	/
O=C(CN1CCOCC1)c1cccc2ccccc12	0.9	-3.0	2.1	25.3*	1.5	16.2
CCCCn1c(NS(=O)(=O)c2ccc(C)cc2)c(C(=O)OCC)c2nc3ccccc3nc21	9.1	-9.7	90.3*	71.2*	82.2*	36.2*	Apaf-1 inh conf2=26.9;Rh110 interf inh=6.7
Cc1cccc2c1=NC(=O)/C(=C/c1c(O)[nH]c(=O)[nH]c1=O)C=2	-1.2	-3.5	2.5	31.8*	26.5	37.5*
Cc1cc(=O)oc2c(C)c(OCC(=O)N3CCN(Cc4ccccc4)CC3)ccc12	-0.5	2.7	8.0	-0.8	4.6	/
CC[n+]1c(-c2ccccc2)c2cc(N)ccc2c2ccc(N)cc21	/	/	/	33.9*	/	22.3
CCC(=NCCc1ccccc1)c1c(O)[nH]c(=O)[nH]c1=O	3.7	0.1	0.1	-0.6	-4.6	/
O=c1[nH]c(=O)n(-c2cccc(F)c2)c(O)c1/C=C1\C=Nc2ccccc21	1.0	-2.7	5.2	32.5*	5.6	13.7
O=S(=O)(c1cccc2ccccc12)N1Cc2ccccc2-n2nncc2C1	/	/	/	9.1	/	/
O=c1nc(/C=C/c2ccc(Cl)cc2Cl)cc(C(F)(F)F)[nH]1	/	/	10.2	29.0*	/	17.8
CCCc1cc(=O)oc2cc(OCC(=O)N3CCC(C(=O)O)(c4ccccc4)CC3)ccc12	-0.5	-0.2	-0.2	1.3	-4.6	/
COc1ccc(OCC#CCN2CCNCC2)cc1	-0.3	0.3	-3.4	31.3*	-0.8	2.5
CC(OC(=O)c1cn(C)c2ccccc12)C(=O)N1CCCC1 (centres undefined)	1.2	0.4	5.7	5.4	/	/
COc1cc(C(c2c(C)[nH]n(-c3ccccc3)c2=O)c2c(C)[nH]n(-c3ccccc3)c2=O)cc(OC)c1OC	4.6	0.3	91.8*	89.5*	79.2*	56.0*	Apaf-1 inh conf2=62.1*;Rh110 interf inh=-3.1;Fluor interf inh=>100
CCC(=Nc1ccccc1N)c1c(O)[nH]c(=O)[nH]c1=O	2.8	8.0	14.4	25.2*	11.5	13.0
CCn1cc(C=C2C(=O)NC(=O)NC2=O)c2ccccc21	1.9	3.4	-13.7	27.5*	1.0	6.6
Nc1c(Br)cc2c3c(cccc13)-c1ccccc1-2	/	/	/	63.7*	/	16.9
NC(=O)Cn1cc(C=C2C(=O)NC(=O)NC2=O)c2ccccc21	/	/	2.4	16.7	/	/
